Test results from ChEMBL document CHEMBL4813978 (Bioorg Med Chem Lett, 2021).

What was measured:
[1] = molecular target: T1, Muscarinic acetylcholine receptor M2 (Homo sapiens, UniProt P08172); experiment: Agonist activity at muscarinic M2 receptor (unknown origin) expressed in CHO cells; format: functional, cell-based
T1 sequence (P08172 whole entry): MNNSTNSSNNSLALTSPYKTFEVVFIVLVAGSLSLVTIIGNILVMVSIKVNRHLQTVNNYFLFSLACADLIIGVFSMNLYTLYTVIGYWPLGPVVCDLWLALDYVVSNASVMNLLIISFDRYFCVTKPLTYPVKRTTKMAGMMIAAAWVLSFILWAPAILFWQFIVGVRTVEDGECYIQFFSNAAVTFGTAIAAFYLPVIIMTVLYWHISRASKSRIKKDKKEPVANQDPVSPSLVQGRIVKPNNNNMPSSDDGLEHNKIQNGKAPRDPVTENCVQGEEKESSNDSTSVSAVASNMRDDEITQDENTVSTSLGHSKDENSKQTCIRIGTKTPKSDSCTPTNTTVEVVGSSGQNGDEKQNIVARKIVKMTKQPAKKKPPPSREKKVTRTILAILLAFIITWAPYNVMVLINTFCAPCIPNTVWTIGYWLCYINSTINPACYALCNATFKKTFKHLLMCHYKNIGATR
Outline: (§1)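 Agonist-mode EC50 with Emax. Emax given as mean ± SE of two or more experiments.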

[2] = molecular target: T2, Muscarinic acetylcholine receptor M4 (Homo sapiens, UniProt P08173); experiment: Agonist activity at muscarinic M4 receptor (unknown origin) expressed in CHO cells; format: functional, cell-based; outline: as §1
T2 sequence (P08173 whole entry): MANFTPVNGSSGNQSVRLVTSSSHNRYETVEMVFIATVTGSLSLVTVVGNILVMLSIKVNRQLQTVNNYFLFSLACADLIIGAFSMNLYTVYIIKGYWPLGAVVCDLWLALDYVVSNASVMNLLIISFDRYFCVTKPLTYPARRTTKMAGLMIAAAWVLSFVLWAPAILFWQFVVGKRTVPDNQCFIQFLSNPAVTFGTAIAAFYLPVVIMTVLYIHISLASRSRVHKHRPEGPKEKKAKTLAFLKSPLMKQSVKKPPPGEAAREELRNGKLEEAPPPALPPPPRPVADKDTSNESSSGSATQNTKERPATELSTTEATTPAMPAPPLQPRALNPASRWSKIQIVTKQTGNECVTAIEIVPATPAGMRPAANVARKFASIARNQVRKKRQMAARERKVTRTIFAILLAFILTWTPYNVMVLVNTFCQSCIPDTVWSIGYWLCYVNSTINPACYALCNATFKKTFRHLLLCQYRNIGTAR

[3] = molecular target: Muscarinic acetylcholine receptor M3 (Homo sapiens, UniProt P20309); experiment: Agonist activity at muscarinic M3 receptor (unknown origin) expressed in CHO cells; format: functional, cell-based
[4] = molecular target: T3, Muscarinic acetylcholine receptor M1 (Homo sapiens, UniProt P11229); experiment: Agonist activity at muscarinic M1 receptor (unknown origin) expressed in CHO cells; format: functional, cell-based
T3 sequence (P11229 whole entry): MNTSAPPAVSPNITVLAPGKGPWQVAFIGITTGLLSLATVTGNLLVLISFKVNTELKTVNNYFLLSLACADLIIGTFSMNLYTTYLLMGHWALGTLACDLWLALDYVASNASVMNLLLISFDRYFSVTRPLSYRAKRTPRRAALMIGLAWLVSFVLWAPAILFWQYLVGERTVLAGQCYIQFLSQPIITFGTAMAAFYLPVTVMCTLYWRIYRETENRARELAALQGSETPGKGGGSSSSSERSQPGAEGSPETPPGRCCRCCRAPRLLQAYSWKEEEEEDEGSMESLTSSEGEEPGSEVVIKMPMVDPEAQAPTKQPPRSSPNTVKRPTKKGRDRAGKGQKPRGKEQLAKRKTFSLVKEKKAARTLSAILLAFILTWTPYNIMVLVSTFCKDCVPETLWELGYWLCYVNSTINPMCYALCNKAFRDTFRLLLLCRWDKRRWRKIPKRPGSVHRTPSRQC

[5] = Glutathione reactivity of compound assessed as compound-dGSH conjugate formation incubated by fluorescence detector; format: physicochemical
Outline: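 Test compounds incubated with dansyl-glutathione (dGSH) and a human hepatocyte microsome fraction. The test compound–dGSH conjugate was quantified by fluorescence detection and reported as μmol/L.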

D(2) dopamine receptor = D(2) dopamine receptor (Homo sapiens, UniProt P14416); experiment: Antagonist activity at human D2 receptor expressed in CHO cells assessed as inhibition of dopamine-induced calcium accumulation; format: functional, cell-based
D(1A) dopamine receptor = D(1A) dopamine receptor (Homo sapiens, UniProt P21728); experiment: Antagonist activity at human D1 receptor expressed in CHO cells assessed as inhibition of dopamine-induced calcium accumulation; format: functional, cell-based
[6] = Drug concentration in po dosed mouse brain measured after 1 hr; format: ADME, organism-based; settings: read-out: Drug uptake
[7] = Drug concentration in po dosed mouse plasma measured after 1 hr; format: ADME, organism-based
[8] = Ratio of drug level in brain to plasma in po dosed mouse after 1 hr; format: ADME, organism-based; settings: read-out: BPR

Chain of D(1A) dopamine receptor (P21728 whole entry): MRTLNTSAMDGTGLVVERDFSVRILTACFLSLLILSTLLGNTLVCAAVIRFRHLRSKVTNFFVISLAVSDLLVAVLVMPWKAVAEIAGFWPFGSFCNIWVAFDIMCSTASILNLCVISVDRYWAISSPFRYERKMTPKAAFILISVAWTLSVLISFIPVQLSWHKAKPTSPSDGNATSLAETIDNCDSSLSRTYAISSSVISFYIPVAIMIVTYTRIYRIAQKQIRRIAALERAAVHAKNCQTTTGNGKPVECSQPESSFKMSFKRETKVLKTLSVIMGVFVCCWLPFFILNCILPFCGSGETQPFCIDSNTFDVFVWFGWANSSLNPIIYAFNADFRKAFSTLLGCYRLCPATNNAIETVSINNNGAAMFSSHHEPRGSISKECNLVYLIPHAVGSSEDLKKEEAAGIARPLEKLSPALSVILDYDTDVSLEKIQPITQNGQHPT
Chain of D(2) dopamine receptor (P14416 whole entry): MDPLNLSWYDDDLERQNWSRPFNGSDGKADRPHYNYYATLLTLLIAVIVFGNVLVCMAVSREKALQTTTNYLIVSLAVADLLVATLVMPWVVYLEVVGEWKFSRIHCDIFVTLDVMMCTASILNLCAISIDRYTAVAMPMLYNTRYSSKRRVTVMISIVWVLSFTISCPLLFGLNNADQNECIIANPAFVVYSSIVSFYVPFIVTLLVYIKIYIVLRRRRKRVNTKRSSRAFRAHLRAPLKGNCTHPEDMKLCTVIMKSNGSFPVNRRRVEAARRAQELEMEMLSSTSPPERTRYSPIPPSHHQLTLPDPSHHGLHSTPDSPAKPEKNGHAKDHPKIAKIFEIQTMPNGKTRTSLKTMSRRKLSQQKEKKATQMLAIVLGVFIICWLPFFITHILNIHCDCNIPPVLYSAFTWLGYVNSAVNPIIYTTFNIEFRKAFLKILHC
Chain of Muscarinic acetylcholine receptor M3 (P20309 whole entry): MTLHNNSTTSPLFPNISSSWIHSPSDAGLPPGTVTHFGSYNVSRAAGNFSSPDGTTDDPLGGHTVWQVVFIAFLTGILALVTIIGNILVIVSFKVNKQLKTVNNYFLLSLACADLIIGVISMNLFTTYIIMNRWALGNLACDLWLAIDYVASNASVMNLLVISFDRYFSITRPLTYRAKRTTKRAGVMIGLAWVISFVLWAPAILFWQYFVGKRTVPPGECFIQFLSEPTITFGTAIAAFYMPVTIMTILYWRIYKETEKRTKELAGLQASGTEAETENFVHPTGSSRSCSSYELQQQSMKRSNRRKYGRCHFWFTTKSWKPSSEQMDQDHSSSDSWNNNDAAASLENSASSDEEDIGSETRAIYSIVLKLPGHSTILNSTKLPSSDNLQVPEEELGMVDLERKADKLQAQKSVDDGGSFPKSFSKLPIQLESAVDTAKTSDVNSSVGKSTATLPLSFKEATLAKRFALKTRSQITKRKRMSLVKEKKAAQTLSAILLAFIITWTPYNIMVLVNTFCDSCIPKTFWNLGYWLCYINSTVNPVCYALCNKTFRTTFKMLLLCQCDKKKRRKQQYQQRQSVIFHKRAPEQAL

Row | SMILES | EC50 [1] [µM] | EC50 [2] [µM] | EC50 [3] [µM] | EC50 [4] [µM] | Activity [5] [µmol/L] | Ki (D(2) dopamine receptor) [µM] | Ki (D(1A) dopamine receptor) [µM] | concentration at 1 h [6] [nM] | concentration at 1 h [7] [nM] | Kp at 1 h [8]
1 | Fc1ccc2c(c1)C(C1=CCNCC1)=Nc1cc(Cl)ccc1N2 | > 10 | > 10 | > 10 | > 10 |  |  |  |  |  | 
2 | CN1CCN(C2=Nc3cc(Cl)ccc3Nc3ccccc32)CC1 [CLOZAPINE] |  |  |  |  | 7.5 |  |  |  |  | 
3 | CN1CC=C(C2=Nc3cc(Cl)ccc3Nc3ccccc32)CC1 | > 10 | > 10 | 0.64 | 0.35 | 0.21 |  |  |  |  | 
4 | COc1ccc2c(c1)C(C1=CCN(C)CC1)=Nc1cc(C)ccc1N2 |  | > 10 |  | > 10 | 0.07 | 0.329 |  |  |  | 
5 | Cc1ccc2c(c1)N=C(C1=CCN(C)CC1)c1cc(C)ccc1N2 |  | > 10 |  | > 10 | 0.22 | 0.694 | 0.057 |  |  | 
6 | Clc1ccc2c(c1)N=C(N1CCNCC1)c1ccccc1N2 [N-DESMETHYLCLOZAPINE] | > 10 |  | 0.67 | 0.048 |  | 0.489 | 0.08 |  |  | 
7 | CCc1ccc2c(c1)C(C1=C[C@H](C)N(C)CC1)=Nc1cc(Cl)ccc1N2 |  |  |  | > 10 |  |  |  |  |  | 
8 | CCN1CC=C(C2=Nc3cc(Cl)ccc3Nc3ccc(F)cc32)CC1 |  | > 10 |  | > 10 | 0.27 | 0.34 |  |  |  | 
9 | CN1CC=C(C2=Nc3cc(Cl)ccc3Nc3ccc(F)cc32)CC1 | > 10 | > 10 | > 10 | 4.7 | 0.3 | 0.41 | 0.035 |  |  | 
10 | CN1CC=C(C2=Nc3cc(F)ccc3Nc3ccc(Cl)cc32)CC1 |  | > 10 |  | > 10 |  | 0.108 |  |  |  | 
11 | Cc1ccc2c(c1)N=C(C1=CCNCC1)c1cc(F)ccc1N2 | > 10 | > 10 | > 10 | > 10 |  |  |  | 63 |  | 
12 | Cc1ccc2c(c1)N=C(C1=CCN(C)CC1)c1cc(F)ccc1N2 | > 10 | > 10 | > 10 | 0.31 |  |  |  | 1840 | 360 | 5.2
13 | CCc1ccc2c(c1)C(C1=CCN(C)CC1)=Nc1cc(C)ccc1N2 |  | > 10 |  | > 10 |  |  |  |  |  | 
14 | CC(C)N1CC=C(C2=Nc3cc(Cl)ccc3Nc3ccc(F)cc32)CC1 |  | > 10 |  | > 10 | 0.29 |  |  |  |  | 
15 | Cc1ccc2c(c1)N=C(C1=C[C@H](C)N(C)CC1)c1cc(F)ccc1N2 |  |  |  | > 10 |  |  |  |  |  | 
